# The list is not random: actives were taken first. Their share in the collection is about 9.6%.
# bCat nuc transl: alters nuclear translocation of beta-catenin in HeLa cells; immunofluorescence imaging; nuclear translocation activity, % at 5 µM; 190,000 tested, 0.3% active; AID 1665;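 active = nuclear translocation activity above 50% at 5 µM, with a well cell count of 50 or more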;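 also: per-cell ratio of nuclear to cytoplasmic median beta-catenin stain intensity; plate controls were DMSO negative control for no effect and GSK-3 inhibitor IX positive control for full effect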
#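 Assay system: human HeLa cells, native beta-catenin; doses: 5 µM primary, 0.02–20 µM confirmation; incubation: compound treatment 24 h, 37°C, 5% CO2; technique: fluorescence imaging of beta-catenin antibody stain plus DAPI; measure: % activation, nuclear-to-cytoplasmic median beta-catenin signal ratio per cell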
# MT stabilizer: stabilizes microtubules in HeLa cells; HeLa tubulin immunostaining HCS, 24 h; share of cells brighter than vehicle mean+2SD; % tubulin-high responders, % at 10 µM; 200,000 tested, 0.83% active; AID 2205;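 active = plate Z-score above 3 for both tubulin-high and condensed-nucleus cell shares, with cell loss under 80%, at 10 µM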;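 also: anti alpha tubulin signal scored within the nucleus-defined area of each cell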
# BaF3 parental: parental Ba/F3 viability inhibition as JAK2V617F counter-screen; CellTiter-Glo ATP luminescence; inhibition, % at 5.6 µM; 220,000 tested, 1.1% active;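 active = inhibition above a per-campaign cutoff, the mean inhibition of all tested compounds plus 3 SD, cut at about 27% in these data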;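 also: 0% = DMSO wells and 100% = JAK Inhibitor I control wells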
# L major viab: Leishmania major promastigote growth inhibition | AID 1063 | inhibition, % at 10 µM | 200,000 tested, 9% active | Leishmania major promastigotes, resazurin fluorescence viability; in the data active = inhibition above about 50%;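 also: promastigotes grown with compound for 44 hours at 28 °C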
# APP 5UTR inh: APP translation inhibition; inhibition, % at 2 µM; SH-SY5Y APP 5'UTR-luciferase reporter, luminescence; 190,000 tested, 0.82% active;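 active = inhibition above a set limit, derived from the sample mean plus 3 SD, cut at about 45% in these data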
# Ba/F3 V617F tox: lowers viability of Ba/F3 cells expressing EpoR and JAK2V617F | ATP luminescence | inhibition, % at 5.6 µM | 220,000 tested, 1.1% active;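 active = inhibition above the campaign mean plus 3 SD over all tested compounds, cut at about 24% in these data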;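 also: cytokine-independent growth of Ba/F3 cells driven by EpoR plus mutant JAK2; 0% = DMSO-treated cells and 100% = JAK inhibitor I control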
# Active calls of the source: *; x = not tested or not shown.
SMILES,bCat nuc transl,MT stabilizer,BaF3 parental,L major viab,APP 5UTR inh,Ba/F3 V617F tox
COCCNC(=O)c1cc2c(=O)n3cccc(C)c3nc2n1C,0,x,x,x,x,x
CC(C)(C)c1ccc(S(=O)(=O)N2CCN(CCC#N)CC2)cc1,-1,2,3,56*,-21,-3
NS(=O)(=O)c1ccc(NC(=O)/C=C/c2ccccc2[N+](=O)[O-])cc1,0,5,6,69*,-4,7
COc1ccc2c(c1)C(C)=CC(C)(C)N2S(=O)(=O)c1ccc(Br)cc1,76*,5,69*,95*,93*,74*
CN(c1ccccc1)c1ccc(/C=C/[N+](=O)[O-])cc1,-2,3,6,100*,54*,19
O=C(Nn1cc(C(=O)Nc2ccc(F)cc2F)c2ccccc2c1=O)c1cnccn1,x,3,3,34,-11,-2
COc1ccc2nc(N/C(N)=N/C(=S)Nc3cccc(C)c3)nc(C)c2c1,-2,1,24,-3,x,8
CN1CCN(c2ccc(Cl)cc2NS(=O)(=O)c2ccccc2Cl)CC1,-3,3,2,100*,-2,-2
S=C(N/N=C1\C2CN3CCN(C2)CC1(c1ccccc1)C3)Nc1ccccc1,-3,2,4,-1,-16,0
c1ccc(CN2CCN(c3ncnc4c3[nH]c3ccccc34)CC2)cc1,0,2,8,89*,6,-1
Cc1ccc(-c2nnc(SCC(C)C)n2C)cc1,4,3,33*,-3,-47,30*
O=C(CSc1ccc(Cl)cc1)N1CCN(c2ncc(C(F)(F)F)cc2Cl)CC1,2,1,3,-4,-8,-3
COc1ccccc1/C=C1\SC(=O)N(CCC(=O)NNC(=O)c2ccccc2Cl)C1=O,0,4,-1,-3,-28,-1
CCCCOc1ccc(Cl)cc1CSc1nnc(CC)n1N,x,2,1,88*,6,-2
COc1ccccc1CNC(=O)C(=O)NCC(c1ccco1)N1CCOCC1 (stereo not drawn),-2,6,0,1,5,1
C=CCOc1ccc(C2C(C#N)=C(N)N(Nc3ccccc3)C3=C2C(=O)CC(C)(C)C3)cc1OC (stereo not drawn),2,32*,0,89*,-5,2
O=C(CCl)Nc1cn(-c2ccccc2)nc1-c1ccc(F)cc1,0,5,-1,84*,8,3
O=C1CN(C(=O)c2ccc(Br)o2)C(c2ccccc2)c2cc(F)ccc2N1 (stereo not drawn),x,3,6,92*,-3,-2
Cc1nc(N2CCN(C(=O)c3ccco3)CC2)c2oc3ccccc3c2n1,-1,x,x,x,x,x
CCSc1nnnn1-c1ccccc1,x,1,4,-4,13,2
CC(=O)N[C@@H](C)C(=O)N1CCN(S(=O)(=O)c2ccc(Cl)cc2)CC1,-3,4,7,-5,-1,0
Cc1ccc2c(c1)nnn2C1CCN(CC(=O)Nc2ccccc2N2CCOCC2)CC1,-1,4,5,59*,18,3
CN(C)CCNC(=O)c1cccc(NS(=O)(=O)c2ccc(Cl)c(Cl)c2)c1,-2,3,9,-5,-6,0
CN=C(Nc1cc(C)nn1CCC#N)c1ccccc1,0,2,-1,-5,-15,-3
CC(O)CNCCOc1ccccc1OCc1ccccc1 (stereo not drawn),-1,2,9,88*,8,4
SMILES,bCat nuc transl,MT stabilizer,BaF3 parental,L major viab,APP 5UTR inh,Ba/F3 V617F tox
Cc1ccc(S(=O)(=O)N2CCN(C(=O)CC3CCCC3)CC2)cc1,-3,6,0,3,9,-4
O=C(O)C1=C[C@H](c2ccc(C(F)(F)F)cc2)C[C@H](OCc2ccc(CO)cc2)O1,-4,3,-6,-6,4,-1
CCOC(=O)c1cnc2c(C)cccc2c1NCc1ccco1,-1,2,4,56*,10,0
CCCCC(NC(=O)c1ccccc1)C(=O)OCC(=O)N1c2ccccc2Sc2ccccc21 (stereo not drawn),x,2,5,75*,-12,2
CC(C)CCNC(=O)CCc1nnc(COc2ccccc2)o1,0,1,81*,-5,-17,0
COCc1c(CCl)cnc(C)c1O,0,3,-3,11,9,-8
